Source: ChEMBL document CHEMBL4680257, “Discovery of novel NF-кB inhibitor based on scaffold hopping: 1,4,5,6,7,8-hexahydropyrido[4,3-d]pyrimidine” (Eur J Med Chem, 2020)

Experiments:
HepG2 = assay: Cytotoxicity against human HepG2 cells assessed as reduction in cell viability incubated for 24 hrs by MTT assay; type: functional, cell-based; conditions: HepG2, 24 h
Summary of the method: (§1)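 Cells kept at 37 °C in 5% CO₂. HepG2 grown in DMEM with 10% serum; HHL-5, LO2 and SMMC-7721 in 1640 medium with 10% serum. Seeded, grown 24 h, then exposed 24 h to 10, 5, 2.5, 1.25, 0.625 and 0.3125 µg/mL. MTT (5 mg/mL) added for 4 h at 37 °C; formazan dissolved in DMSO, OD read at 570 nm. IC50 averaged from three replicates.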

SMMC-7721 = assay: Cytotoxicity against human SMMC-7721 cells assessed as reduction in cell viability incubated for 24 hrs by MTT assay; type: functional, cell-based; conditions: SMMC-7721, 24 h; summary of the method: as §1
RAW264.7 [1] = assay: Antiinflammatory activity against mouse RAW264.7 cells assessed as LPS-induced TNF-alpha at 5 uM pretreated for 2 hrs followed by LPS stimulation and measured after 22 hrs by ELISA (reference value: 0 %); type: functional; conditions: time 24 hrs
RAW264.7 [2] = assay: Cytotoxicity against mouse RAW264.7 cells assessed as reduction in cell viability at 5 uM incubated for 24 hrs by MTT assay; type: cell-based; conditions: raw264.7, 24 h
L02 = assay: Cytotoxicity against human L02 cells assessed as reduction in cell viability incubated for 24 hrs by MTT assay; type: cell-based; conditions: L02, 24 h; summary of the method: as §1
[3] = Cytotoxicity against human HHL-5 cells assessed as reduction in cell viability incubated for 24 hrs by MTT assay; type: cell-based; conditions: HHL-5, 24 h; summary of the method: as §1
RAW264.7 [4] = assay: Antiinflammatory activity against mouse RAW264.7 cells assessed as LPS-induced IL-6 at 5 uM pretreated for 2 hrs followed by LPS stimulation and measured after 22 hrs by ELISA relative to control (reference value: 0 %); type: functional; conditions: time 24 hrs

Structure (SMILES)	IC50 (HepG2) [µM]	IC50 (SMMC-7721) [µM]	inhibition at 5 µM (RAW264.7 [1]) [%]	Activity (RAW264.7 [2])	IC50 (L02) [µM]	IC50 [3] [µM]	inhibition at 5 µM (RAW264.7 [4]) [%]
Cl.NC1=NC(c2ccc(F)cc2)C2=C(N1)/C(=C/c1ccc(F)cc1)CN(S(=O)(=O)c1ccc(Cl)cc1)C2 (configuration not stated)	7.6	12	48.4	Non-Toxic	16.7	27.1	54.8
Cl.NC1=NC(c2ccccc2F)C2=C(N1)/C(=C/c1ccccc1F)CN(S(=O)(=O)c1ccc(Br)cc1)C2 (configuration not stated)	10.4	9.7	74.4	Non-Toxic	19.5	12.5	79.6
CC(=O)Nc1ccc(S(=O)(=O)N2CC3=C(NC(N)=NC3c3cccc(F)c3)/C(=C/c3cccc(F)c3)C2)cc1.Cl (configuration not stated)	22.9	6.5	69.9	Non-Toxic	15	10.7	57.5
Cl.NC1=NC(c2cccc(F)c2)C2=C(N1)/C(=C/c1cccc(F)c1)CN(S(=O)(=O)c1ccc(Cl)cc1)C2 (configuration not stated)	15	5.5	57.7	Non-Toxic	15.1	12	75.9
Cl.N#Cc1ccc(S(=O)(=O)N2CC3=C(NC(N)=NC3c3ccc(F)cc3)/C(=C/c3ccc(F)cc3)C2)cc1 (configuration not stated)	11.7	42.7	45.9	Non-Toxic	18.6	26.7	51.1
Cl.NC1=NC(c2ccccc2F)C2=C(N1)/C(=C/c1ccccc1F)CN(S(=O)(=O)c1ccc(F)cc1)C2 (configuration not stated)	12.1	10	78.6	Non-Toxic	16.5	12	79.5
Cc1ccc(S(=O)(=O)N2CC3=C(NC(N)=NC3c3ccc(F)cc3)/C(=C/c3ccc(F)cc3)C2)cc1.Cl (configuration not stated)	4.5	4.3	61.8	Non-Toxic	17.7	32.7	60.1
Cl.N#Cc1ccc(S(=O)(=O)N2CC3=C(NC(N)=NC3c3cccc(F)c3)/C(=C/c3cccc(F)c3)C2)cc1 (configuration not stated)	3.5	4.2	74.5	Non-Toxic	17.2	18.9	73
Cl.NC1=NC(c2cccc(F)c2)C2=C(N1)/C(=C/c1cccc(F)c1)CN(S(=O)(=O)c1ccccc1)C2 (configuration not stated)	3.7	12.8	54	Non-Toxic	37.8	11.3	56.3
Cl.NC1=NC(c2ccccc2F)C2=C(N1)/C(=C/c1ccccc1F)CN(S(=O)(=O)c1ccc(C(F)(F)F)cc1)C2 (configuration not stated)	3.9	3.5	84.4	Non-Toxic	22	20.8	82.3
Cl.NC1=NC(c2cccc(F)c2)C2=C(N1)/C(=C/c1cccc(F)c1)CN(S(=O)(=O)c1ccc(F)cc1)C2 (configuration not stated)	12.4	4.8	71.6	Non-Toxic	18.8	12.9	74.9
CC(=O)Nc1ccc(S(=O)(=O)N2CC3=C(NC(N)=NC3c3ccccc3F)/C(=C/c3ccccc3F)C2)cc1.Cl (configuration not stated)	11.8	8.6	67.6	Non-Toxic	11.2	22.1	61.6
Cl.NC1=NC(c2ccc(F)cc2)C2=C(N1)/C(=C/c1ccc(F)cc1)CN(S(=O)(=O)c1ccccc1)C2 (configuration not stated)	9.5	8	33.5	Non-Toxic	9.9	11.5	39.8
Cl.N#Cc1ccc(S(=O)(=O)N2CC3=C(NC(N)=NC3c3ccccc3F)/C(=C/c3ccccc3F)C2)cc1 (configuration not stated)	11.7	19	62.9	Non-Toxic	12	29	71.2
Cc1ccc(S(=O)(=O)N2CC3=C(NC(N)=NC3c3ccccc3F)/C(=C/c3ccccc3F)C2)cc1.Cl (configuration not stated)	13.1	7.3	44	Non-Toxic	11.5	9.6	56.8
CC(=O)Nc1ccc(S(=O)(=O)N2CC3=C(NC(N)=NC3c3ccc(F)cc3)/C(=C/c3ccc(F)cc3)C2)cc1.Cl (configuration not stated)	7.4	6.2	40.1	Non-Toxic	20.3	32.2	54.2
Cl.NC1=NC(c2ccccc2F)C2=C(N1)/C(=C/c1ccccc1F)CN(S(=O)(=O)c1ccc(Cl)cc1)C2 (configuration not stated)	12.2	4.9	83	Non-Toxic	11.5	9.1	81.5
Cl.NC1=NC(c2cccc(F)c2)C2=C(N1)/C(=C/c1cccc(F)c1)CN(S(=O)(=O)c1ccc([N+](=O)[O-])cc1)C2 (configuration not stated)	30.6	12.3	58.8	Non-Toxic	42.4	30.5	78.5
Cl.NC1=NC(c2cccc(F)c2)C2=C(N1)/C(=C/c1cccc(F)c1)CN(S(=O)(=O)c1ccc(Br)cc1)C2 (configuration not stated)	10.6	6.3	69.3	Non-Toxic	10.1	13	71
Cl.NC1=NC(c2ccc(F)cc2)C2=C(N1)/C(=C/c1ccc(F)cc1)CN(S(=O)(=O)c1ccc(F)cc1)C2 (configuration not stated)	4.1	17.1	72.3	Non-Toxic	13.3	11.1	71.4
Cl.NC1=NC(c2ccc(F)cc2)C2=C(N1)/C(=C/c1ccc(F)cc1)CN(S(=O)(=O)c1ccc(Br)cc1)C2 (configuration not stated)	5.6	12.2	58.1	Non-Toxic	18.3	18.3	64.3
O=C1/C(=C/c2ccccc2F)CN(S(=O)(=O)c2ccc([N+](=O)[O-])cc2)C/C1=C\c1ccccc1F	16.5	6.2		Non-Toxic	15.5	6.6	
O=C1/C(=C/c2ccc(F)cc2)CN(S(=O)(=O)c2ccc(Cl)cc2)C/C1=C\c1ccc(F)cc1	4.5	7		Non-Toxic	15.5	17.7	
CC(=O)Nc1ccc(S(=O)(=O)N2C/C(=C\c3cccc(F)c3)C(=O)/C(=C/c3cccc(F)c3)C2)cc1	11.1	10.3		Non-Toxic	17.5	17	
